T cell HTS: T cell immune modulators affecting CD8 T cell-vesicle binding | response (vesicle binding), % at 7 µM | 2C CD8+ T cell-vesicle binding, flow cytometry; active compounds read low | hit rate 0.068% among 330,000;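 active = response, share of CD8 T cells binding vesicles, and their 90th percentile fluorescence all below set limits, cut at about 80% in these data, passing the limit was not always enough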;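 also: values below 100% mean blocked vesicle binding to the CD8+ T cells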
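Benchmarks: naked versus QL9-loaded vesicles / Assay system: purified 2C TCR transgenic mouse naive CD8+ T cells / Technique: high-throughput flow cytometry with anti-B7-1 and anti-CD8 staining / Timing: Cell–vesicle co-incubation 1.5 h at 37 °C, staining 20 min on ice / Read-out: percent CD8+ FL2 mean versus row control / Probe or stimulus: QL9-loaded Drosophila micro-vesicles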
V-ATPase pH: yeast V-ATPase proton transport regulation by pHLuorin. S. cerevisiae, pHLuorin cytosolic pH fluorescence. response, % at 10 µM. hit rate 0.37% among 350,000. AID 504577; in the data active = response mostly above about 7.3%, no sharp cut-off; inactive = mostly below about 5.4%; also: actives read high
MPTP inh: blocks calcium-induced mitochondrial swelling; hit rate 1.4% among 360,000; inhibition, % at 10 µM; isolated mouse mitochondria, Ca2+ swelling absorbance, 30 min;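 active = inhibition of 50% or more, scaled per plate between neutral and stimulator controls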;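 also: 0% = DMSO wells given calcium and 100% = 1 mM EGTA wells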
Granule exo inh: lytic granule exocytosis inhibition | TALL-104 LAMP-1 surface exposure, flow cytometry; cells stimulated with thapsigargin and PMA | inhibition, % at 10 µM | hit rate 0.66% among 360,000;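 active = inhibition above about 55%, limit read from the data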
rCAG RNA binder: molecules binding r(CAG) RNA repeats; r(CAG) RNA repeat, TO-PRO-1 dye displacement fluorescence; hit rate 1.3% among 370,000; inhibition, % at 3 µM;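 active = inhibition above the plate cutoff, the mean of all test compounds on that plate plus 3 SD, cut at about 35% in these data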;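 also: 0% = DMSO alone and 100% = 100 µM mitoxantrone as full dye displacement; higher means more dye released from RNA so lower well fluorescence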
B2AR ag: activates human beta-2 adrenergic receptor causing internalization; Am2.2-beta2AR cells, FAP receptor internalization, flow cytometry; response, % (no concentration beside the values); hit rate 0.43% among 340,000;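 active = response above a set limit, near 3 SD of response in nonfluorescent compounds, cut at about 42% in these data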
Target sequence (P07550 whole entry, looked up): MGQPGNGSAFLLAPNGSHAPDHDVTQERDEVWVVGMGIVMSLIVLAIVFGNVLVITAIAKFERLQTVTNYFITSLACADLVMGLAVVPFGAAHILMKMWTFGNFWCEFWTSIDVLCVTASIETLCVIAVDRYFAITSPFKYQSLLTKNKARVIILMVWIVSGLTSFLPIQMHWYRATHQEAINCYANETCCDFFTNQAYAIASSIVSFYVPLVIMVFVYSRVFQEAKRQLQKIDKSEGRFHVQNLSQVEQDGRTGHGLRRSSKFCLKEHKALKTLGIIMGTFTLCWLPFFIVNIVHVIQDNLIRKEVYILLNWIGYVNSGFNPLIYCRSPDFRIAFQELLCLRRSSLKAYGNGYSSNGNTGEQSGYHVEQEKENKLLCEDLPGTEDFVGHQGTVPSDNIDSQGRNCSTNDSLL
MPTP counter: Rhodamine 123 counter-screen of mitochondrial pore hits; shares compounds with MPTP inh; hit rate 78% among 5,000; AID 624504; inhibition, % at 10 µM; isolated mitochondria, membrane potential, Rhodamine 123 fluorescence; in the data active = inhibition above about 22%;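 also: 0% = DMSO vehicle and 100% = positive control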
MPTP swell DR: dose response confirmation of mitochondrial permeability transition pore inhibitors. shares compounds with MPTP inh. isolated mitochondria swelling, absorbance. IC50, µM. hit rate 58% among 780; in the data active = IC50 below about 20 µM
MPTP counter DR: active in counter-screen for permeability transition pore inhibitors | shares compounds with MPTP inh | isolated mitochondria counterscreen, fluorescence read-out | IC50, µM | hit rate 49% among 780 | AID 651564; in the data active = IC50 below about 80 µM
Starred values were filed as active, the others as inactive; i = inactive; . = not tested or not shown. Only some compounds are listed: those with a hit (about 3.8% of all), similar ones and a draw of the others.

SMILES	T cell HTS	V-ATPase pH	MPTP inh	Granule exo inh	rCAG RNA binder	B2AR ag	MPTP counter	others
Cn1nc(CC(=O)Nc2cccc3ncccc23)c2ccccc2c1=O	479	1	86*	1	-1	-2	25*
CCN1Cc2nnn(Cc3ccccc3)c2-c2cc(F)ccc2S1(=O)=O	.	.	.	.	1	.	.
O=C(NCCOc1ccccc1)c1cc(C(=O)NCCOc2ccccc2)cc([N+](=O)[O-])c1	206	0	56*	29	3	-3	93*
CCc1sc(C(=O)Nc2nc(-c3ccccn3)cs2)cc1C	824	2	68*	-1	.	9	-14
COc1ccc(/C=C2\CCCC3C2=NN(C(=O)c2ccco2)C3c2ccc(OC)c(OC)c2)cc1OC (configuration not stated)	365	-4	-3	1	-1	-5	.
COc1ccc2c(c1)[C@@]1(NCCc3c1[nH]c1ccc(OC)cc31)C(=O)N2	.	.	.	.	2	.	.
S=C(Nc1cccc(Cl)c1)Nc1ccccc1Oc1ccccc1	194	-2	91*	1	6	-2	110*
CC(=O)Nc1csc2ccccc12	186	1	1	-3	-1	-2	.
O=C(Cc1ccc(S(=O)(=O)N2CCCCC2)s1)Nc1ccc(F)c(F)c1	166	2	67*	4	11	-13	83*
CNC(=O)Nc1ccc(Cl)cc1	218	-2	96*	-1	4	3	91*
CCN(CC)S(=O)(=O)c1ccc2oc(SCC3CN=C(c4ccc(OC)cc4)S3)nc2c1 (configuration not stated)	320	2	56*	1	5	5	10	MPTP swell DR=17*;MPTP counter DR=12*
COc1ccc(C2C(=O)c3ccccc3C2=Nc2ccc(Br)cc2)cc1 (configuration not stated)	129	-1	90*	0	4	-3	50*
COc1ccc(Cn2nnnc2C(c2ccc(C)cc2)N2CCN(C3CCCC3)CC2)cc1 (configuration not stated)	132	1	77*	9	-11	4	-10	MPTP swell DR=>100;MPTP counter DR=>80
COc1ccc(CC(=O)Nc2cccc(SC)c2)cc1OC	.	-3	54*	-2	-1	3	42*
CCN(CC)CCNC(C(=O)Nc1ccc([N+](=O)[O-])cc1Br)c1ccccc1 (configuration not stated)	199	8	61*	1	-1	-5	-2	MPTP swell DR=>100;MPTP counter DR=>80
COC(=O)c1cc(CSc2nc3ccccc3c(=O)n2C)oc1C	308	-5	84*	2	4	4	93*
Cc1ccccc1NC(=S)Nc1ccc(Br)cc1	253	1	80*	1	1	12	83*
O=C(/C=C/c1ccc(Cl)c([N+](=O)[O-])c1)Nc1ccc(N2CCCC2)c(Cl)c1	325	2	76*	-2	8	7	40*
Cc1cc(N2C(=O)C(O)=C(C(=O)c3ccco3)C2c2ccc([N+](=O)[O-])cc2)no1 (configuration not stated)	360	-4	0	-5	13	3	.
CCOC(=O)/C(=N/Nc1ccccc1)Sc1nnnn1-c1ccc(C)cc1	545	1	0	1	11	3	.
O=C1C(Cl)=C(Nc2ccccc2)C(=O)c2ccccc21	548	0	2	42	8	14	.
Cc1ccc(S(=O)(=O)Nc2ccc(O)c(S(=O)(=O)c3ccc(C)cc3)c2)cc1	295	1	0	1	14	-5	.
O=C(/C=C/c1ccco1)Oc1cc(Br)cc(/C=N/NC(=O)c2ccccc2O)c1	445	-5	66*	78*	19	22	63*
Cc1ccc(C2=C(O)C(=O)C(c3ccc(C)cc3)=C(O)C2=O)cc1	.	-2	56*	3	20	-3	-44	MPTP swell DR=14*;MPTP counter DR=<2.5*
CN(c1ccccc1)S(=O)(=O)c1cccc(NC(=O)c2ccncc2)c1	182	2	96*	-1	8	-11	69*
SMILES	T cell HTS	V-ATPase pH	MPTP inh	Granule exo inh	rCAG RNA binder	B2AR ag	MPTP counter	others
Cc1cc(CN(C)C(=O)c2cc(COc3ccc4ncccc4c3)on2)on1	147	0	96*	25	-5	-2	73*
COc1ccccc1NC(=O)Cc1csc(NC(=S)Nc2ccccc2)n1	798	0	79*	-5	21	-6	71*
O=C(COc1ccc(C(=O)c2ccccc2)cc1)NC1CCCCCC1	124	6	53*	0	-7	22	31*
C#CCN1C(=O)[C@]2(OC[C@@H]3Cc4ccccc4[C@@H]3C=C2C)c2ccccc21	.	.	.	.	5	.	.
N#Cc1c(-c2ccccc2)nc(SCC(=O)Nc2ccccc2)[nH]c1=O	481	3	3	-2	29	-7	.
CCOC(=O)c1cn[nH]c1NC(=S)Nc1ccc(Cl)cc1	95	1	66*	38	13	19	65*
COC(=O)c1cc2nc(-c3ccccc3)cc(C)n2n1	627	0	0	0	-2	5	.
O=C(Nc1ccc(Cl)cc1)N1CCN(Cc2nc3ccccc3c(=O)[nH]2)CC1	.	.	.	.	3	.	.
Brc1ccccc1Cn1nnc(-c2ccc(N3CCOCC3)cc2)n1	.	.	.	.	1	.	.
CC(C)c1ccc(NC(=O)Nc2nc(C(N)CCc3ccccc3)cs2)cc1 (configuration not stated)	.	.	5	28	30	.	.
Cc1ccc(/C=C2\SC(=S)N(CCC(=O)NNC(=O)c3cccnc3)C2=O)cc1	324	-4	65*	0	7	-3	59*
O=C(c1ccc(Cl)cc1)C1CCCN(Cc2cccn2-c2cccnc2)C1 (configuration not stated)	182	1	0	0	-6	-3	.
O=C1NC(=S)N/C1=C/c1cc([N+](=O)[O-])ccc1O	173	3	-4	0	3	-4	.
COc1cccc(-c2cc(C(=O)Nc3c(C)n(C)n(-c4ccccc4)c3=O)no2)c1	402	4	-1	0	4	0	.
COC(=O)C1=C(C)N(C)C(=NCc2ccc(C(F)(F)F)cc2)NC1c1cccc(F)c1 (configuration not stated)	.	.	.	.	7	.	.
Cc1ccc(C(NC(=O)NC(C)c2ccccc2)C(Cl)(Cl)Cl)cc1F (configuration not stated)	198	2	76*	38	5	18	83*
O=C(O)c1ccc(COc2ccccc2/C=C2\NC(=O)N(Cc3ccc(F)cc3)C2=O)cc1	155	-1	-1	-1	9	-5	.
O=S(=O)(NC1c2cccc3cccc(c23)C1N1CCNCC1)c1ccc(Cl)cc1 (configuration not stated)	188	-7	81*	23	4	33	-8	MPTP swell DR=3.2*;MPTP counter DR=>80
CC(C)(C)c1cccc(N/C(=C\C(=O)c2ccccc2)c2ccccc2)c1	.	.	.	.	2	.	.
COc1ccc(NC(=O)[C@@]2(CC(=O)O)CC(/C=C/c3ccccc3)=NO2)cc1	161	0	-1	-5	11	0	.
O=C(Nc1cccs1)Nc1c(F)c(F)c(F)c(F)c1F	276	0	96*	-12	0	-4	84*
C[C@H]1COc2cc(Br)ccc2S(=O)(=O)N1Cc1cn(Cc2ccc(C(F)(F)F)cc2)nn1	.	.	.	.	2	.	.
